Each structure is given as a SMILES string. Active and inactive are the calls of the source. The rule behind the calls is not given here.

Data on four compounds can be found in ChEMBL document CHEMBL4732105, “First orally bioavailable prodrug of proteolysis targeting chimera (PROTAC) degrades cyclin-dependent kinases 2/4/6 in vivo” (Eur J Med Chem, 2021).

Data set [1] is described as follows: AUC (0 to 12 hrs) in Sprague-Dawley rat at 200 mg/kg, po. Also noted: time < 12 hr, route oral, dose 200 mg/kg. The note with it: in vivo. It counts as ADME, organism-based. A digest of the protocol:
(§1)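 Single oral dose of 200 mg/Kg to SD rats (n = 3). Prodrug and released active degrader quantified in plasma over 0–12 h; Cmax, Tmax and AUC0-12 derived by non-compartmental model.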

The test system of data set [2] is B16-F10. Put plainly: Antitumor activity against mouse B16F10 cells xenografted in C57BL/6J mouse assessed as supression in tumor size at 200 mg/kg, po measured after 15 days. Type of data set: functional, organism-based. The note with it: time 15.0 day. A digest of the protocol:
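C57BL/6J mice given B16F10 cells […], then dosed orally versus vehicle. Tumor volume and body weight monitored; tumors weighed on day 15 (n = 6). Tumor tissue (n = 5) immunostained for CDK2/4/6.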

Data set [3] in a line: AUC (0 to 12 hrs) in Sprague-Dawley rat at 10 mg/kg, iv. Type of data set: ADME, organism-based. Also noted: time < 12 hr, route intravenous, dose 10 mg/kg. Conditions: in vivo.
The nature of data set [4]: Oral bioavailability in Sprague-Dawley rat at 200 mg/kg. It counts as ADME, organism-based. Conditions: in vivo. In short, it runs like this:
(§2)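 SD rats, n = 3, single dose of prodrug: IV by tail vein at 10 mg/Kg, or PO at 200 mg/Kg. Plasma levels of prodrug and released active degrader followed over 0–12 h. Parameters derived by a non-compartmental model.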

Data set [5] can be described thus: Cmax in Sprague-Dawley rat at 200 mg/kg, po. Also on record: route oral, dose 200 mg/kg. It counts as ADME, organism-based. Conditions: in vivo. In short, it runs like this: as §1
Data set [6] in a line: Toxicity in mouse C57BL/6J mouse xenografted with B16F10 cells assessed as effect on body weight at 200 mg/kg, po measured after 15 days. It counts as organism-based. Conditions: in vivo, 360 h, time 15 day. In short, it runs like this:
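C57BL/6J mice injected […] with B16F10 cells and given compound orally. Tumor volume and body weight monitored, and tumors weighed on day 15. Mean ± SD, n = 6.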

Data set [7] in a line: Tmax in Sprague-Dawley rat at 200 mg/kg, po. The note with it: in vivo. Type of data set: ADME, organism-based. A digest of the protocol: as §2
The nature of data set [8]: Cmax in Sprague-Dawley rat at 10 mg/kg, iv. Type of data set: ADME, organism-based. Also noted: route intravenous, dose 10 mg/kg. The note with it: in vivo.
The test system of the next data set is A-375. Put plainly: Cytotoxicity against human A375 cells assessed as reduction in cell viability after 72 hrs by MTT assay. Type of data set: functional, cell-based. Conditions: A-375, 72 h. A digest of the protocol: (§3)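 Cells exposed to compound for 72 h and viability read by MTT; IC50 from three independent experiments.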
Background: Tetrazolium assays rely on reduction of a dye to a coloured formazan, in cell work by metabolically active cells.

Data set [9] has as its system B16-F10. Put plainly: Cytotoxicity against mouse B16F10 cells assessed as reduction in cell viability after 72 hrs by MTT assay. Conditions: B16-F10, 72 h. It counts as functional, cell-based. In short, it runs like this:
as §3

The next data set has as its target CDK6/cyclin D3 (Homo sapiens, UniProt Q00534). As to the kind of experiment: Inhibition of CDK6/Cyclin D (unknown origin). It counts as protein-complex assay.
Data set [10] has as its target Cyclin-dependent kinase 2/cyclin E1 (Homo sapiens, UniProt P24941). Put plainly: Inhibition of CDK2/Cyclin E (unknown origin). It counts as protein-complex assay.
Data set [11] concerns the target Cyclin-dependent kinase 4/cyclin D1 (Homo sapiens, UniProt P11802). As to the kind of experiment: Inhibition of CDK4/cyclin D1 (unknown origin). It counts as protein-complex assay.

Chain of CDK6/cyclin D3 (P30281 whole entry): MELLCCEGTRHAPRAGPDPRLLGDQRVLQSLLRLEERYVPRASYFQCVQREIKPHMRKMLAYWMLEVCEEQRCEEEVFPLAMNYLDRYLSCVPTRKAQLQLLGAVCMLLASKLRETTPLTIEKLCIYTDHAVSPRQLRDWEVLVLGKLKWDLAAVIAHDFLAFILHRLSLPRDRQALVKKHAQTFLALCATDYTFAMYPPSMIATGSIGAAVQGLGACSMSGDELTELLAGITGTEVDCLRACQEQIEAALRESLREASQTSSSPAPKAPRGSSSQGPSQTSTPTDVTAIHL
Chain of CDK6/cyclin D3 (Q00534 whole entry): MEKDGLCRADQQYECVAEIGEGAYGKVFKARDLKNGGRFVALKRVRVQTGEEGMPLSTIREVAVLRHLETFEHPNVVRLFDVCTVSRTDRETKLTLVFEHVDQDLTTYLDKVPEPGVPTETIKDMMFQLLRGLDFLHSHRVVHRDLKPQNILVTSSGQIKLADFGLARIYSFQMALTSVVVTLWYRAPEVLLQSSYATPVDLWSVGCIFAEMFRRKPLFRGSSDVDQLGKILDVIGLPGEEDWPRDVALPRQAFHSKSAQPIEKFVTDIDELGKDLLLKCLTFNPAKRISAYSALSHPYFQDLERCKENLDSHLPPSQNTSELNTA
Chain of Cyclin-dependent kinase 4/cyclin D1 (P11802 whole entry): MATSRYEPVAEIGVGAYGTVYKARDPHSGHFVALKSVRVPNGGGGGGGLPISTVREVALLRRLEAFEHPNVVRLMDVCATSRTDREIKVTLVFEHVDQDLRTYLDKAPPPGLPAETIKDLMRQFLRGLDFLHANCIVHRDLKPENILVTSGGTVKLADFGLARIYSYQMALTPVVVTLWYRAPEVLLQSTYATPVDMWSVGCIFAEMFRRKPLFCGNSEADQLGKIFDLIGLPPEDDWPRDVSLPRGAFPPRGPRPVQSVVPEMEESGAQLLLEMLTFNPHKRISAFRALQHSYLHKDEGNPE
Chain of Cyclin-dependent kinase 4/cyclin D1 (P24385 whole entry, further chain): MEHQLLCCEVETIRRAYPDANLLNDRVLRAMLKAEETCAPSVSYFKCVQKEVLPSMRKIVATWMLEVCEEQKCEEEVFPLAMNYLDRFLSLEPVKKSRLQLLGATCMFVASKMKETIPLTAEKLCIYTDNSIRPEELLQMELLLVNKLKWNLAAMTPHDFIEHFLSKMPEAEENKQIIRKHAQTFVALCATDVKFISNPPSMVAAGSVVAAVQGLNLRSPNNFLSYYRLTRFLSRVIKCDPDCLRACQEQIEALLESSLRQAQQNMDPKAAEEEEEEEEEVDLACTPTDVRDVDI

As for `CN(C)C(=O)c1cc2cnc(Nc3ccc(C(=O)NCCCCCCNc4cccc5c4C(=O)N(C4CCC(=O)N(COC(=O)C(C)(C)C)C4=O)C5=O)cc3)nc2n1C1CCCC1` (stereo not given), the AUC – broadly, the area under the concentration-time curve, a measure of exposure – is 2810 µg·h/mL in data set [1] and 95.7 µg·h/mL in data set [3]. In addition, in the data set on B16-F10 [2], the result was Active. Further, the bioavailability – broadly, dose-corrected exposure relative to a reference, in per cent – in data set [4] turned out to be 68%. Also, the Cmax (usually the peak of the concentration-time curve) is 2260 µg/mL in data set [5] and 111 µg/mL in data set [8]. The Activity result in data set [6] is on record as “Non-Toxic”. For the same compound, the Tmax (usually the time at which the peak concentration occurs) in data set [7] amounted to 15 min.
For `Nc1cccc2c1C(=O)N(C1CCC(=O)NC1=O)C2=O` (stereo not given) [POMALIDOMIDE], the concentration for half-maximal inhibition (IC50) in the data set with A-375 and with B16-F10 [9] was more than 10 µM each time.
With `COC(=O)c1ccc(Nc2ncc3cc(C(=O)N(C)C)n(C4CCCC4)c3n2)cc1`, the IC50 – broadly, the concentration that gives 50% inhibition – against CDK6/cyclin D3 amounted to 101 nM; in data set [10], 390 nM; in data set [11], 112 nM.
As to `CN(C)C(=O)c1cc2cnc(Nc3ccc(N4CCNCC4)cn3)nc2n1C1CCCC1` [RIBOCICLIB], the IC50 with A-375 and in the data set on B16-F10 [9] was more than 10 µM each time.
